# Bioassay records deposited in PubChem BioAssay by Broad Institute.
# Sampled rows, rich in hits. Any-hit rate of the full collection: about 1.4%.
# GSK3 alpha inh: human GSK-3 alpha kinase inhibition | inhibition, % at 10 µM | ADP-Glo luminescence, 60 min | AID 2650 | 0.1% of 320,000 active | P49840;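 active means more than half of replicates show inhibition above 20%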;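 further: GST-tagged GSK-3 alpha with peptide substrate and 25 µM ATP; 0% = DMSO neutral wells and 100% = GW8510 positive control wells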
# INS-1E GSIS act: GLuc luminescence reporter in INS-1E cells, primary screen for activators of glucose-dependent secretion of insulin | activation, % at 16.6 µM | AID 743287 | INS-1E GLuc reporter insulin secretion, 2-3 h | 0.61% of 370,000 active;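 active means lowest replicate activation of at least 40%, so every replicate reaches that level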;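 further: 0% = median of neutral control wells and 100% = median of IBMX positive control wells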
# CDK5 p35 inh: inhibitors of human CDK5/p35 kinase; inhibition, % at 10 µM; Recombinant CDK5/p35, ADP-Glo luminescence, 60 min; 0.01% of 330,000 active; Q00535+Q15078;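 active means highest replicate inhibition of at least 50% and at least 75% of replicates reaching 50%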;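 further: plate controls were DMSO neutral control for no effect and GW8510 at 10 µM for full effect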
# STK33 inh: inhibitors of human STK33 kinase; purified STK33, MBP phosphorylation, ADP-Glo luminescence; inhibition, % at 10 µM; 0.073% of 320,000 active;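 active means inhibition at or above 25%, using the most active replicate where run in duplicate; inactive means inhibition below 25%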
# Target sequence (Q9BYT3 whole entry, looked up): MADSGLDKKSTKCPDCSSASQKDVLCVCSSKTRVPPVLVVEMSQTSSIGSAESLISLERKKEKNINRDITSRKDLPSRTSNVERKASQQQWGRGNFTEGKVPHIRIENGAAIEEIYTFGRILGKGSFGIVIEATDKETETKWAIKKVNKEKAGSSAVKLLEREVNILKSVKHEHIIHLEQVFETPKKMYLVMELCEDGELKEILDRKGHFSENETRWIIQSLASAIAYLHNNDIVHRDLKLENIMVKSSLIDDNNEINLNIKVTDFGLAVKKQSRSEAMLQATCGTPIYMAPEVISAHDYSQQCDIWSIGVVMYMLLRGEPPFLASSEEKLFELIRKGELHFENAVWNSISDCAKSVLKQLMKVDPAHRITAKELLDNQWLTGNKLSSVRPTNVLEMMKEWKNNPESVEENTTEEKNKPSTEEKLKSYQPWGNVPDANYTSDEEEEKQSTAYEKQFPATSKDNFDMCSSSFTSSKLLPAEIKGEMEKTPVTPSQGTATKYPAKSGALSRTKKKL
# GSK3beta inhib: human GSK3beta kinase inhibition; P49841; GST-GSK3beta kinase, ADP-Glo luminescence, 60 min; stronger effect = lower value; activity score (negative = inhibition), % at 10 µM; 0.038% of 300,000 active; AID 2097;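 active means more than half of replicate wells score below -50%, meaning over 50% inhibition versus plate controls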;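 further: 0% = median DMSO wells and -100% = median GW8510 positive control wells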
#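 Test system: GST-fused GSK3beta enzyme, cell-free | Quantity: 1.6 ng GST-GSK3beta enzyme per well | Reagent: 25 µM ATP with peptide substrate | Schedule: 60 min enzyme reaction, room temperature | Signal: Luminescent ADP-Glo measurement of ADP formed | Read-out basis: Score relative to plate controls | Control set: DMSO and 20 µM GW8510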
# Env fusion inh: inhibitors of HIV Env-mediated cell fusion. inhibition, % at 12.3 µM. HeLa-JRFL Env/CEM21 cell fusion, luciferase. 1.1% of 360,000 active;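 active means mean replicate inhibition score of at least 50 and every replicate individually at or above 50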;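 further: 0% = plate neutral controls and 100% = maraviroc near 300 nM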
# * marks the source's active call; other numbers are inactive results; x = no result given; [ ] = another dose, or the depositor's remark.
SMILES,GSK3 alpha inh,INS-1E GSIS act,CDK5 p35 inh,STK33 inh,GSK3beta inhib,Env fusion inh
CC(C)NC(=O)NCC[C@@H]1CC[C@@H](NS(=O)(=O)c2ccccc2)[C@H](CO)O1,x,-6,x,x,x,x
CCNc1ccc(C(=O)OCC)cc1NC(=O)c1cc(S(=O)(=O)N2CCOCC2)ccc1C,2,x,-2,0,0,62*
CC(=O)N(/N=C/c1cccc(C)c1)c1nc(-c2ccc(Br)cc2)cs1,-1,110*,-1,-2,2,-136
Cc1c(CNCCc2ccc(Cl)cc2)c(C(=O)O)c(C)n1Cc1ccccc1,-1,4,-2,0,2,14
CN(C)C(=O)CCCc1nc(-c2ccc(Cl)cc2)no1,-5,-3,1,0,3,55*
COc1ccc(NC(=O)C2C3C=CC4(O3)C2C(=O)N(CCN2CCCCC2C)C4C(=O)NC2CCCC(C)C2C)cc1 (configuration not stated),0,92*,-1,1,-1,3
COc1ccccc1Nc1nc(NCCO)nc(N)c1[N+](=O)[O-],60*,1,x,2,-27,-17
Cc1ccc2nc(N3CCN(C(=O)CCCC(=O)O)CC3)nc(-c3ccccc3)c2c1,1,57*,-1,1,7,5
O=C(CSc1nnc(SCc2ccc(Cl)cc2)s1)N/N=C/c1c[nH]c2ccccc12,4,96*,-2,0,-3,x
CC(=O)N(C)C[C@@H]1Oc2cc(-c3ccccc3F)ccc2S(=O)(=O)N([C@@H](C)CO)C[C@@H]1C,x,11,x,x,x,11[16.7 µM]
O=C(CSc1nnc(SCc2cccc3ccccc23)s1)N/N=C/c1c[nH]c2ccccc12,1,-16,-3,-1,1,37
COc1ccc(NC(=O)N(C)C[C@@H]2Oc3ccc(NC(=O)Nc4cccc5ccccc45)cc3C(=O)N([C@H](C)CO)C[C@@H]2C)cc1,x,-10,x,x,x,-14[16.7 µM]
O=C(NNC(=O)C1CC1c1ccccc1)Nc1cccc(Cl)c1 (configuration not stated),0,-12,0,0,-1,56*
COc1ccc(-c2c(C)nn3c(N4CCN(Cc5ccccc5)CC4)cc(C)nc23)cc1OC,0,-6,0,-1,1,26
COc1cc(NC2c3ccccc3C(=O)N2Cc2ccccc2Cl)cc(OC)c1 (configuration not stated),-5,2,-1,-2,7,65*
Cc1ccc(OCC(=O)Nc2c3c(nn2C(C)(C)C)CS(=O)(=O)C3)cc1,3,12,0,-4,1,58*
CN(C)Cc1cn(CC[C@@H]2CC[C@@H](N)[C@H](CO)O2)nn1,x,-3,x,x,x,49[16.7 µM]
Cc1noc(C)c1S(=O)(=O)N(C)C[C@H]1OCCCC[C@@H](C)Oc2ccc(NC(=O)Nc3ccc4c(c3)OCO4)cc2C(=O)N([C@@H](C)CO)C[C@@H]1C,x,-5,x,x,x,13[16.7 µM]
CN1CCN(C(=O)C[C@@H]2CC[C@@H](NC(=O)Cc3ccccn3)[C@H](CO)O2)CC1,x,0,x,x,x,1[16.7 µM]
Cc1cn(C2CCCCC2)c(=O)n(-c2ccccc2)c1=O,x,19,1,x,x,16
O=[N+]([O-])c1ccc(-c2nc(NCC3CCCO3)c3ccccc3n2)cc1 (configuration not stated),0,44*,-2,0,-6,4
C[C@H]1CN([C@@H](C)CO)C(=O)Cc2cc(NC(=O)CCCCCC(=O)Nc3ccccc3N)ccc2O[C@@H]1CN(C)S(C)(=O)=O,x,5,x,x,x,-3[16.7 µM]
O=C(Nc1cccc(F)c1)N[C@H]1CC[C@@H](CCNS(=O)(=O)c2cccc(Cl)c2)O[C@H]1CO,x,-28,x,x,x,96*[16.7 µM]
C[C@H]1CN([C@@H](C)CO)C(=O)Cc2cc(NC(=O)Nc3ccccc3)ccc2O[C@H]1CN(C)S(=O)(=O)c1ccccc1,x,x,x,x,x,70*[16.7 µM]
COc1ccc(C(Nc2cccc([N+](=O)[O-])c2)P(=O)(OC(C)C)OC(C)C)cc1 (configuration not stated),-3,-40,0,-2,1,57*
CCN(CC)S(=O)(=O)c1ccc(OC(C)C)c(NC(=O)c2c3c(nc4ccccc24)CCN(Cc2ccccc2)C3)c1,0,7,-2,-1,0,59*
CCOc1ccc(CCNC(=O)COC(=O)c2nc3nc(C)cc(C)n3n2)cc1OCC,1,45*,1,-1,-24,5
